One block for each molecule: values may come before it. Calls of active or inactive are those of the source. The calls are words filed in the database; no cut-off is given here.
What was measured:
Mus musculus [1] = assay: Evaluated in vivo for their ability to decrease plasma glucose levels in diabetic C57BL/KsJ db/db mouse at a dose 100 mg/kg/day. *p indicates <0.05; assay type: functional
How it was run: (§1)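 Mice dosed orally once daily for 4 days; plasma glucose and insulin measured and expressed as percent change versus a vehicle-treated group (mean ± SE, 4-6 mice/group). NS is generally less than -15% change. Significance is versus vehicle-treated mice.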

[2] = target: T1, Tyrosine-protein phosphatase non-receptor type 1 (Rattus norvegicus) (UniProt P20417); assay: Inhibition of PTPase activity using recombinant Protein-tyrosine phosphatase 1B as the enzyme and IR-triphosphopeptide as substrate at 50 uM
T1 sequence (whole entry): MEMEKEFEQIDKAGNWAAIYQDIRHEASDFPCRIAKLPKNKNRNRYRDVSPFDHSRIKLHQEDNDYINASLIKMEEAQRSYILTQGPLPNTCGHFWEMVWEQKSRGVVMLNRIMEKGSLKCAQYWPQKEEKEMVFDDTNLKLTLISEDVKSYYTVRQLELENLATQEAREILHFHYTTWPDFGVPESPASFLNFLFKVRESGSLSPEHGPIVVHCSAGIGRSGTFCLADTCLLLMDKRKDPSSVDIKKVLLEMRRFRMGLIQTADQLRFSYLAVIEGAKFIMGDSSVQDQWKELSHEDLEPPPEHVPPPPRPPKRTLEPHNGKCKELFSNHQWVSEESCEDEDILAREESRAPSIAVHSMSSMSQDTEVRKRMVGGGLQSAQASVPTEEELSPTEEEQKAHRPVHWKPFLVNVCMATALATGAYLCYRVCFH
How it was run: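 Recombinant rat PTP1B (human 321-aa form assayed the same way), activity about 1000-2000 nmol/min/mg, preincubated with compound for 10 min at 37 °C in HEPES pH 7.4. The reaction is started with 50 µM triphosphorylated insulin receptor 1142-1153 dodecapeptide and run 30 min at 37 °C. Released phosphate read by malachite green-molybdate at 650 nm, in quadruplicate. Result is percent inhibition versus control.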

Mus musculus [3] = assay: Evaluated for their ability to decrease plasma insulin levels in mouse at a dose 100 mg/kg/day; **p indicates <0.01; assay type: functional; how it was run: as §1
Mus musculus [4] = assay: Evaluated in vivo for their ability to decrease plasma glucose levels in diabetic C57BL/KsJ ob/ob mouse at a dose 100 mg/kg/day; **p indicates <0.01; assay type: functional; how it was run: as §1
[5] = target: T2, Tyrosine-protein phosphatase non-receptor type 1 (Homo sapiens) (UniProt P18031); assay: % inhibition of PTPase activity, recombinant human Protein-tyrosine phosphatase 1B as the enzyme at a concentration 50 uM
T2 sequence (whole entry): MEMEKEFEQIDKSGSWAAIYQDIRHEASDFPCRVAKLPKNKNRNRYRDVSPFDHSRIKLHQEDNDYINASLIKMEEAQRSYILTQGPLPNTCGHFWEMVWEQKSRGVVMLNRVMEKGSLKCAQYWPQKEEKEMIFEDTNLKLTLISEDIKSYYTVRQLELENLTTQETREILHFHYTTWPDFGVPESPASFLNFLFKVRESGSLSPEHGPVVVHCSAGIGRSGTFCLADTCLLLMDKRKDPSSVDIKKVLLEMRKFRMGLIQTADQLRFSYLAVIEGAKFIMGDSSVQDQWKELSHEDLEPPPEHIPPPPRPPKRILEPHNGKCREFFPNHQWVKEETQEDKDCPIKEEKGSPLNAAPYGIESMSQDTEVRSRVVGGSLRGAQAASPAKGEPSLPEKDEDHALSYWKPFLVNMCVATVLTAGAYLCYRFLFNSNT
How it was run: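 Human recombinant PTP1B (321 aa form) dephosphorylating IR-triphosphopeptide (pY1146/1150/1151), 50 µM final. Run as for the rat enzyme: 10 min preincubation with compound at 37 °C, pH 7.4, then 30 min reaction at 37 °C. Phosphate read by malachite green-ammonium molybdate at 650 nm. Quadruplicates. IC50 by four-parameter logistic regression.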

[6] = target: T1, Tyrosine-protein phosphatase non-receptor type 1 (Rattus norvegicus); assay: Inhibition of Protein-tyrosine phosphatase 1B activity in rat hepatic membrane at a concentration of 50 uM using pNPP as the substrate; assay type: cell membranes; settings: Liver
How it was run: (§2)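 Liver membranes from male Sprague-Dawley rats (100-150 g), about 30 µg protein per well. Preincubated 10 min at 37 °C with compound in 1.25% DMSO in 50 mM HEPES pH 7.4. Then 6.33 mM pNPP for 30 min at 37 °C, stopped with NaOH. p-Nitrophenol read at 410 nm. Run in triplicate. Reported as percent of untreated control.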

[7] = target: T1, Tyrosine-protein phosphatase non-receptor type 1 (Rattus norvegicus); assay: Inhibition of PTPase (PTP1B) activity in rat hepatic membrane at 50 uM concentration, using pNPP as the substrate; assay type: cell membranes; settings: Liver; how it was run: as §2
[8] = target: T3, Tyrosine-protein phosphatase non-receptor type 1 (Rattus norvegicus, UniProt P20417); assay: Inhibition of PTPase activity using recombinant r-PTP1B and IR-triphosphopeptide as substrate; ND is no data.
T3 sequence (P20417 whole entry): T1 sequence (whole entry)
How it was run: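 Rat recombinant PTP1B in 33 mM TRIS-HCl, 2 mM EDTA, 50 mM β-mercaptoethanol, pH 7.4 (about 1000-2000 nmol/min/mg). Preincubated 10 min at 37 °C with or without compound in HEPES buffer pH 7.4. Released phosphate read by malachite green-ammonium molybdate at 650 nm against a phosphate standard. Quadruplicates. IC50 by four-parameter logistic fit.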

[9] = target: T4, Tyrosine-protein phosphatase non-receptor type 1 (Mus musculus) (UniProt P35821); assay: In vivo ability to decrease plasma glucose levels in diabetic C57BL/KsJ ob/ob mouse at a dose 100 mg/kg/day; assay type: functional, organism-based
T4 sequence (whole entry): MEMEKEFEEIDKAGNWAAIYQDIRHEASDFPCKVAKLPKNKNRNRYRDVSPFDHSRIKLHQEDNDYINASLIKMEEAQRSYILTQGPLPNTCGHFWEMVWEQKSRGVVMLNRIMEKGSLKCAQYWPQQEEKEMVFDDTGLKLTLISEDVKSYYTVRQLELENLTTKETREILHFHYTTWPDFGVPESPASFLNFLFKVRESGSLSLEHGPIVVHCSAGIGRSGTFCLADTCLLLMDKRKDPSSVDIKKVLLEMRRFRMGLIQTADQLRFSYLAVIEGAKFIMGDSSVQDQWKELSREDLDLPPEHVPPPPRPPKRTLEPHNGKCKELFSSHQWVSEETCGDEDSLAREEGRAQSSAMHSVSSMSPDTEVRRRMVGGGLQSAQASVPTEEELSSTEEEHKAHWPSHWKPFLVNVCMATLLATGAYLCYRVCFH
How it was run: (§3)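 Diabetic db/db or ob/ob mice dosed orally once daily for 4 days. Plasma glucose and insulin reported as percent change from a vehicle-treated group. 4-6 mice per group. Significance set at p < 0.05 or p < 0.01 versus vehicle; NS means generally less than -15% change.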

[10] = target: T4, Tyrosine-protein phosphatase non-receptor type 1 (Mus musculus); assay: Ability to decrease plasma insulin levels in mouse at a dose 100 mg/kg/day; assay type: functional, organism-based; how it was run: as §3
Mus musculus [11] = assay: Evaluated in vivo for their ability to decrease plasma glucose levels in diabetic C57BL/KsJ db/db mouse at a dose 100 mg/kg/day; assay type: functional; how it was run: as §3
Mus musculus [12] = assay: Evaluated for their ability to decrease plasma insulin levels in mouse at a dose 100 mg/kg/day.([…]); assay type: functional; how it was run: as §3
Mus musculus [13] = assay: Evaluated in vivo for their ability to decrease plasma glucose levels in diabetic C57BL/KsJ db/db mouse at a dose 100 mg/kg/day.; assay type: functional; how it was run: as §3
[14] = target: T1, Tyrosine-protein phosphatase non-receptor type 1 (Rattus norvegicus); assay: IC50 for PTPase activity, recombinant r-PTP1B as the enzyme .
Mus musculus [15] = assay: Evaluated in vivo for their ability to decrease plasma glucose levels in diabetic C57BL/KsJ ob/ob mouse at a dose 100 mg/kg/day.([…]); assay type: functional; how it was run: as §3
Mus musculus [16] = assay: Evaluated in vivo for their ability to decrease plasma glucose levels in diabetic C57BL/KsJ ob/ob mouse at a dose 70 mg/kg/day; NS is not significant; assay type: functional, organism-based; how it was run: as §3
Mus musculus [17] = assay: Evaluated for their ability to decrease plasma insulin levels in mouse at a dose 70 mg/kg/day; NS is not significant; assay type: functional, organism-based; how it was run: as §3
Mus musculus [18] = assay: Evaluated in vivo for their ability to decrease plasma glucose levels in diabetic C57BL/KsJ db/db mouse at a dose 100 mg/kg/day; NS is not significant; assay type: functional, organism-based; how it was run: as §3
Mus musculus [19] = assay: Evaluated in vivo for their ability to decrease plasma glucose levels in diabetic C57BL/KsJ db/db mouse at a dose 100 mg/kg/day; NS is non significant, generally less than - 15% change; assay type: functional, organism-based; how it was run: as §3
Mus musculus [20] = assay: Evaluated for their ability to decrease plasma insulin levels in mouse at a dose 50 mg/kg/day. **p indicates <0.01; assay type: functional; how it was run: as §3
Mus musculus [21] = assay: Evaluated in vivo for their ability to decrease plasma glucose levels in diabetic C57BL/KsJ ob/ob mouse at a dose 50 mg/kg/day.; assay type: functional, organism-based; how it was run: as §3
Mus musculus [22] = assay: Evaluated in vivo for their ability to decrease plasma glucose levels in diabetic C57BL/KsJ ob/ob mouse at a dose 100 mg/kg/day, **p indicates <0.01; assay type: functional; how it was run: as §3
Mus musculus [23] = assay: Evaluated for their ability to decrease plasma insulin levels in mouse at a dose 100 mg/kg/day, **p indicates <0.01; assay type: functional; how it was run: as §3
Mus musculus [24] = assay: Evaluated in vivo for their ability to decrease plasma glucose levels in diabetic C57BL/KsJ db/db mouse at a dose 100 mg/kg/day, *p indicates <0.05; assay type: functional; how it was run: as §1

- inhibition [2]: 1.4%
- inhibition [6]: 57%
SMILES: C/C(=C\C=C\Cn1oc(=O)[nH]c1=O)c1cccc(OCc2nc(-c3ccccc3)oc2C)c1
- Decrease (Mus musculus [16]): inactive
- Decrease (Mus musculus [17]): inactive
- Decrease (Mus musculus [18]): inactive

- inhibition [7]: 36%
- IC50 [8]: Not significant
- Decrease [9]: Not significant
- Decrease [10]: Not significant
SMILES: C/C(=C\CC1OC(=O)NC1=O)c1cccc(OCCc2nc(-c3ccccc3)oc2C)c1 (stereo not given)
- Decrease (Mus musculus [19]): inactive

- inhibition [7]: 49%
SMILES: Cc1oc(-c2ccc(C(F)(F)F)cc2)nc1COc1cccc(/C=C/C(C)n2oc(=O)[nH]c2=O)c1 (stereo not given)
- Decrease (Mus musculus [1]): 41%
- Decrease (Mus musculus [20]): 83%
- Decrease (Mus musculus [21]): inactive

- inhibition [7]: 57%
- IC50 [8]: Not significant
SMILES: C/C(=C\Cn1oc(=O)[nH]c1=O)c1cccc(OCc2nc(-c3ccc(OC(F)(F)F)cc3)oc2C)c1
- Decrease (Mus musculus [22]): 39%
- Decrease (Mus musculus [23]): 82%
- Decrease (Mus musculus [24]): 41%

More lines, now with the values behind:

SMILES: CCC/C(=C\Cn1oc(=O)[nH]c1=O)c1cccc(OCc2nc(-c3ccc(C(F)(F)F)cc3)oc2C)c1
- Decrease (Mus musculus [1]): 59%
- inhibition [2]: 2%
- Decrease (Mus musculus [3]): 82%
- Decrease (Mus musculus [4]): 58%
- inhibition [5]: 1.9%
- inhibition [6]: 58%

SMILES: Cc1oc(-c2ccc(OC(F)(F)F)cc2)nc1COc1cccc(C(C)CCn2oc(=O)[nH]c2=O)c1 (stereo not given)
- inhibition [7]: 47%
- IC50 [8]: Not significant
- Decrease [9]: Not significant
- Decrease [10]: Not significant
- Decrease (Mus musculus [11]): 41%

SMILES: C/C(=C\CC1SC(=O)NC1=O)c1cccc(OCc2nc(-c3ccc(OC(F)(F)F)cc3)oc2C)c1 (stereo not given)
- inhibition [7]: 46%
- Decrease (Mus musculus [12]): 63%
- Decrease (Mus musculus [13]): 18%
- IC50 [14]: 1500 nM
- Decrease (Mus musculus [15]): 44%

From ChEMBL document CHEMBL1132971, “New azolidinediones as inhibitors of protein tyrosine phosphatase 1B with antihyperglycemic properties” (J Med Chem, 2000)
